Published values from different studies.
Each line is one published result; the experiments were not run side by side.
Target: Phosphatidylinositol 4-phosphate 5-kinase type-1 alpha (PIP5K1A, Homo sapiens, UniProt Q99755)

COc1ccc2oc(-c3ccc4nc(N)oc4c3)c/c(=N\c3ccccc3NC(=O)CCN)c2c1 has a remaining binding of 95% (binding; 1 µM).
CC#CC(=O)N1CCC[C@H]1c1nc(-c2ccc(C(=O)Nc3ccccn3)cc2)c2c(N)nccn12 gave an inhibition of 12% (enzyme activity; inhibitor; 1 µM).
The activity vs control of CC(C)S(=O)(=O)c1ccc2nccc(Nc3ccc4sc(C5CCCC5)nc4c3)c2c1 is reported as 104% (enzyme activity; inhibitor; 1 µM).
The remaining binding of CCCCC(=O)Nc1ccc(-c2ccc3ncn(CCC)c(=O)c3c2)cn1 is reported as 100% (binding; competition with immobilised ligand; 0.5 µM).
For C=CC(=O)N1CCC([C@@H]2CCNc3c(C(N)=O)c(-c4ccc(Oc5ccccc5)cc4)nn32)CC1, the inhibition was 16% (enzyme activity; inhibitor; 1 µM).
The remaining binding of C[C@]1(O)CCCN(c2nc(Nc3ccc(S(=O)(=O)N[C@H]4CC[C@H](CN5CCN(c6ccc(C7CCC(=O)NC7=O)cc6F)CC5)CC4)cc3F)ncc2C(F)(F)F)C1 (stereo partly shown) is reported as 94% (binding; competition with immobilised ligand; 1 µM).
For COc1ccc2[nH]c3c4[nH]c5ccc(OC)cc5c4c4c(c3c2c1)C(=O)NC4=O, the remaining binding was 100% (binding; 1 µM).
With C[C@]1(O)CCCN(c2nc(Nc3ccc(S(=O)(=O)N[C@H]4CC[C@H](CN5CCN(c6ccc(C7CCC(=O)NC7=O)cc6F)CC5)CC4)cc3Cl)ncc2C(F)(F)F)C1 (stereo partly shown) the remaining binding was 93% (binding; competition with immobilised ligand; 1 µM).
CN1CCN(C(=O)c2ccc(NC(=O)Nc3ccc(N(C)c4ccnc(Nc5ccc(CS(C)(=O)=O)cc5)n4)cc3)cc2)CC1 has a remaining binding of 9.3% (binding; 1 µM).
The remaining binding of C1=C/COCc2cc(ccc2OCCN2CCCC2)Nc2nccc(n2)-c2cccc(c2)COC/1 is reported as 20% (binding; 0.1 µM).
